Calls of active or inactive are those of the source. The rule behind the calls is not given here.
Assays:
[1] = species: Cavia porcellus; test: Skin Phototoxicity was tested on depilated Guinea Pigs (outbred Dunkin - Hartley strain) and erythema intensity was measured; Absent; type: functional, organism-based
[2] = test system: HL-60; test: Antiproliferative activity against HL-60 (human promyelocytic leukemic cells) in dark condition; type: functional, cell-based
[3] = test system: HeLa; test: Antiproliferative activity against HeLa (human cervix adenocarcinoma cells) in dark condition; type: functional, cell-based
Outline: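 Dark control on HeLa (F-12, 10% FCS, 37 °C, 5% CO2). 10^5 cells/well were seeded and, after 24 h, given phenol-red-free DMEM with various agent concentrations. No irradiation was applied, and compound was not washed out; cells were kept 24 h in complete F-12 with compound. Viability was by trypan blue; IC50 is the 50% drop in cell number relative to control cultures.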

[4] = test system: HeLa; test: Antiproliferative activity against HeLa (human cervix adenocarcinoma cells) after exposure to UV light; type: functional, cell-based
Outline: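 HeLa cells grown in F-12 with 10% heat-inactivated FCS at 37 °C, 5% CO2. 10^5 cells/well were incubated 24 h, switched to phenol-red-free DMEM, and given various agent concentrations. After 1 h they were irradiated with UVA at 0.793 J cm^-2 (365 nm lamps). Drug medium was then removed, and cells were kept 24 h in complete F-12. Trypan blue counts gave IC50 versus control.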

[5] = test system: HL-60; test: Antiproliferative activity against HL-60 (human promyelocytic leukemic cells) after exposure to UV light; type: functional, cell-based
Outline: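 HL-60 cells grown in RPMI 1640 with 15% heat-inactivated FCS at 37 °C, 5% CO2. 10^5 cells/well were incubated 24 h, then test agent was added at various concentrations in complete medium. After 1 h in the dark, cells received a UVA dose of 0.793 J cm^-2 (lamps emitting >90% at 365 nm) and were incubated 24 h more. Viability was read by trypan blue; IC50 is the 50% reduction in cell number versus control cultures.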

IC50 [2] [µM] | IC50 [3] [µM] | IC50 [4] [µM] | IC50 [5] [µM] | SMILES | Erythema intensity [1]
9.9 | > 20 | 0.64 | 0.67 | Cc1coc2c(OCCCN(C)C)c3oc(=O)c4ccccc4c3cc12 | inactive
> 20 | > 20 | > 20 | 11.8 | COc1c2occ(C)c2cc2c1oc(=O)c1ccccc12 | inactive
> 20 | > 20 | – | – | COc1c2occc2cc2ccc(=O)oc12 [METHOXSALEN] | –
> 20 | > 20 | > 20 | > 20 | Cc1coc2c(O)c3oc(=O)c4ccccc4c3cc12 | inactive

The next lines start with the compound.

SMILES | IC50 [2] [µM] | IC50 [3] [µM] | IC50 [4] [µM] | IC50 [5] [µM] | Erythema intensity [1]
Cc1coc2c(OCCCN(C)C)c3oc(=O)c4c(c3cc12)CCCC4 | 16 | > 20 | 0.68 | 0.95 | inactive
Cc1coc2c(O)c3oc(=O)c4c(c3cc12)CCCC4 | > 20 | > 20 | 17.4 | 17 | inactive
COc1c2occ(C)c2cc2c3c(c(=O)oc12)CCCC3 | > 20 | > 20 | 15.7 | 13 | inactive

Reference: ChEMBL document CHEMBL1145066, “Novel pyrone side tetracyclic psoralen derivatives: synthesis and photobiological evaluation” (J Med Chem, 2003)
